How the values were obtained:
BaF3 [1] = test: Antitumor activity against mouse BAF3 cells harboring TEL fused TRKC allografted in nude mouse assessed as tumor growth inhibition at 40 mg/kg, po administered once daily for 10 days relative to control; assay type: functional; settings: 240 h, time 10 day, read-out: TGI
Outline: (§1)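 Nu/nu mice given 1 million BaF3 cells (TEL-TRKA, TEL-TRKB, TEL-TRKC, LMNA-TRKA-F589L or LMNA-TRKA-G667S) in DMEM, 1:1 with matrigel, injected subcutaneously into the right flank; oral gavage began at 200–400 mm³, 5 mice per group, compound in 0.5% methylcellulose/0.4% Tween 80 in ddH₂O, 10 days; tumor volume [(W²×L)/2] and body weight recorded daily; TGI versus vehicle.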

[2] = target: T1, High affinity nerve growth factor receptor (Homo sapiens, UniProt P04629); test: Inhibition of wild type TEL fused TRKA (unknown origin) transfected in mouse BAF3 cells assessed as growth inhibition after 72 hrs by CCK8 assay; assay type: cell-based
Target sequence in this assay (P04629 33-796 limits assumed): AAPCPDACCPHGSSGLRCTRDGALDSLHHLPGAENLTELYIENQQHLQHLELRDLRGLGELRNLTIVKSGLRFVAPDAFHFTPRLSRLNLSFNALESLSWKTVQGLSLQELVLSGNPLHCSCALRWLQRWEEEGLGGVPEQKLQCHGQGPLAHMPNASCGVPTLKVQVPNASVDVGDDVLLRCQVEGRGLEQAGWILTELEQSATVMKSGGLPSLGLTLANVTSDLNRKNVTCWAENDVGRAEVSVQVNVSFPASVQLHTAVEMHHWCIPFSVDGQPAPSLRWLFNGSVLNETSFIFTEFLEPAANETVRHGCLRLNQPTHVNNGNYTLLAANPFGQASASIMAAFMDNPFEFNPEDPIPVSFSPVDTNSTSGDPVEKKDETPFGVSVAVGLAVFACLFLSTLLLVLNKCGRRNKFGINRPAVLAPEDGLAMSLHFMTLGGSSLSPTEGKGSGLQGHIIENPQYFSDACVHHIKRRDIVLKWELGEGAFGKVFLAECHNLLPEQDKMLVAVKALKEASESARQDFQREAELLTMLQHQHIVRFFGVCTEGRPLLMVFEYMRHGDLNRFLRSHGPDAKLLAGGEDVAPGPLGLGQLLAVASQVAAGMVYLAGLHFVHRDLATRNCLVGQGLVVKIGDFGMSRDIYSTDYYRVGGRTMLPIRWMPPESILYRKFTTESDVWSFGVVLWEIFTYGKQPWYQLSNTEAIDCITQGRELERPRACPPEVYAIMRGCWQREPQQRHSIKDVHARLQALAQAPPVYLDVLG

[3] = Inhibition of LMNA fused TRKA V573M mutant (unknown origin) transfected in mouse BaF3 cells assessed as reduction in phosphorylation at Y490 residue after 2 hrs by Western blot analysis; settings: Homo sapiens, BaF3, 2 h
KM12-Luc = test: Induction of apoptosis in human KM-12-LUC cells assessed as increase in cleaved PARP level after 24 hrs by Western blot analysis; assay type: functional, cell-based; settings: dose 0.01-10 µM
Outline: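 KM-12-LUC cells cultured in RPMI 1640 with 10% FBS and 1% penicillin/streptomycin at 37 °C, 5% CO2. Serially diluted compound added for 24 h. Apoptosis read by western blot for PARP cleavage, with β-actin as loading control.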

[4] = target: VEGFR2 (vascular endothelial growth factor receptor 2), wild type, TEL fusion (Homo sapiens, UniProt P35968); test: Inhibition of wild type TEL fused VEGFR2 (unknown origin) transfected in mouse BAF3 cells assessed as growth inhibition after 72 hrs by CCK8 assay; assay type: cell-based; settings: mouse BaF3 cells transfected with wild type TEL-fused VEGFR2
Sequence of VEGFR2 (vascular endothelial growth factor receptor 2), wild type, TEL fusion (P35968 whole entry, the tested form may be a part): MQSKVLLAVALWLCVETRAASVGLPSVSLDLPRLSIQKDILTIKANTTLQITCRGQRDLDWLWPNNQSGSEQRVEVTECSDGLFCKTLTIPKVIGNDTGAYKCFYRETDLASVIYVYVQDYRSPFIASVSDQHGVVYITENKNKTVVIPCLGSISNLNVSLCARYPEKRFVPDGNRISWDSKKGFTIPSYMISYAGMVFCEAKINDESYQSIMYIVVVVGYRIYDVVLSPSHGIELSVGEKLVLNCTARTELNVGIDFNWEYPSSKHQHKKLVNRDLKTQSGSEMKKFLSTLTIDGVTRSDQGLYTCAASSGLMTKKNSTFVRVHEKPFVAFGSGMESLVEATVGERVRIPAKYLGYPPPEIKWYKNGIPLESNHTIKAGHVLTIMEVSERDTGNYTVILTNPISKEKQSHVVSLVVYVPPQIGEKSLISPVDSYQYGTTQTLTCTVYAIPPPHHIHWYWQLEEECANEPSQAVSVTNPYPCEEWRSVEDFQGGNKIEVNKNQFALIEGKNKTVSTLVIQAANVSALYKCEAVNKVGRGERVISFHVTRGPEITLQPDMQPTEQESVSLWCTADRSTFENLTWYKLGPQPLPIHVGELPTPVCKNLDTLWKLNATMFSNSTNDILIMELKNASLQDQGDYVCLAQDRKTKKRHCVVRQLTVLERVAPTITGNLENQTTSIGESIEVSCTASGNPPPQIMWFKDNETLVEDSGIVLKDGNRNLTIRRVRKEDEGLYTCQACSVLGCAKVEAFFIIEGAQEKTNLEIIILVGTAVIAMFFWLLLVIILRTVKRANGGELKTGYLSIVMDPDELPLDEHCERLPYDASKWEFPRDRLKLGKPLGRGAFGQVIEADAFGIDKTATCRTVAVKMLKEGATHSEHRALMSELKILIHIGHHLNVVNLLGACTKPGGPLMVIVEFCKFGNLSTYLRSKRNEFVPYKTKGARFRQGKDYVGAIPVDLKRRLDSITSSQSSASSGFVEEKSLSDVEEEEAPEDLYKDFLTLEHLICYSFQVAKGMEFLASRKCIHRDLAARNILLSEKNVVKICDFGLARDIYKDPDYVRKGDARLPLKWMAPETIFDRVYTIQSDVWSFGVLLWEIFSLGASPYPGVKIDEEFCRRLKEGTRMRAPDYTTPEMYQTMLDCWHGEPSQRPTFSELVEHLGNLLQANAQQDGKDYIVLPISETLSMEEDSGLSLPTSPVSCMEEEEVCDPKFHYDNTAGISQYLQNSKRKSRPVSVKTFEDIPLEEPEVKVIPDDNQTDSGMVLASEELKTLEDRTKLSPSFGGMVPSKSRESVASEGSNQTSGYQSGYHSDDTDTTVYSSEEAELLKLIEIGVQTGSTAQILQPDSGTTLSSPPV

[5] = Cmax in Beagle dog at 1 mg/kg, iv; assay type: ADME, organism-based, Canis lupus familiaris; parameters: route intravenous, dose 1 mg/kg; settings: in vivo
BaF3 [6] = test: Inhibition of LMNA fused TRKA G667S mutant (unknown origin) transfected in mouse BAF3 cells assessed as growth inhibition after 72 hrs by CCK8 assay; assay type: cell-based; settings: Homo sapiens
[7] = Half life in Beagle dog at 1 mg/kg, iv; assay type: ADME, organism-based, Canis lupus familiaris; settings: in vivo
BaF3 [8] = test: Antitumor activity against mouse BAF3 cells harboring TEL fused TRKB allografted in nude mouse assessed as tumor growth inhibition administered orally once daily for 10 days; assay type: functional, cell-based; settings: dose 40-80 mg/kg/day, time 10.0 day; outline: as §1
BaF3 [9] = test: Antitumor activity against mouse BAF3 cells harboring LMNA fused TRKA-F589L mutant allografted in nude mouse assessed as tumor growth inhibition at 80 mg/kg, po administered once daily for 10 days relative to control; assay type: functional; settings: 240 h, time 10 day, read-out: TGI; outline: as §1
[10] = Tmax in Sprague-Dawley rat at 10 mg/kg, po; assay type: ADME, organism-based; settings: in vivo
Outline: (§2)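 Single-dose PK in mice, Sprague Dawley rats and beagle dogs, given i.v. (1 mg/kg) or p.o. (10 mg/kg mice and rats; 5 mg/kg dogs). AUC0-t, T1/2, Tmax and oral bioavailability (F) derived from plasma profiles.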

[11] = target: T1, High affinity nerve growth factor receptor; test: Inhibition of TRKA in human KM-12-LUC cells assessed as reduction in AKT phosphorylation at S473 residue after 2 hrs by Western blot analysis; assay type: cell-based, KM12-Luc
Outline: (§3)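 KM-12-LUC (TPM3-TRKA fused colon cancer cells) grown in RPMI 1640 with 10% FBS and 1% penicillin/streptomycin at 37 °C under 5% CO2. Serially diluted compound added for 2 h. Lysates western blotted for phospho-AKT (T308/S473) and phospho-ERK1/2 (T202/Y204).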
Target sequence in this assay (P04629 whole entry, the tested form may be a part): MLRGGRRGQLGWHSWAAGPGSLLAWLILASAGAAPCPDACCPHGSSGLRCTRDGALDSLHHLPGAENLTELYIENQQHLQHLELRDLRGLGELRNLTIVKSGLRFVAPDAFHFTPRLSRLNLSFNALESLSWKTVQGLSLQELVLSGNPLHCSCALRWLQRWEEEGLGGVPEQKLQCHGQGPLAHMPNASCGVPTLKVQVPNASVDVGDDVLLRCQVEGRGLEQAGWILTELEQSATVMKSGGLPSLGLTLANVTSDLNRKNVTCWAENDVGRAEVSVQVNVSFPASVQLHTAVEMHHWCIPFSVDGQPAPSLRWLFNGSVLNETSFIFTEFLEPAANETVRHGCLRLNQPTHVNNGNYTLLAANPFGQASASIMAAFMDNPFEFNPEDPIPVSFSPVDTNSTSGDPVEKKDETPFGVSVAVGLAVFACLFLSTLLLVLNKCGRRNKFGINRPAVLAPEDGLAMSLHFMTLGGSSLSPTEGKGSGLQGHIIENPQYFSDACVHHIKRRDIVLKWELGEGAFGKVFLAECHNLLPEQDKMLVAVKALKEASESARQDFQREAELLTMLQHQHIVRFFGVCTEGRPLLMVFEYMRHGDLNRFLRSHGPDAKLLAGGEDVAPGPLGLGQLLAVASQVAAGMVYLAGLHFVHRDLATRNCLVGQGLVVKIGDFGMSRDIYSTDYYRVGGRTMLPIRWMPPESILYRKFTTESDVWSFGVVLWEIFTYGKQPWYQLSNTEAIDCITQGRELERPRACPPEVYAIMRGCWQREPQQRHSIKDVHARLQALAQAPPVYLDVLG

[12] = target: BDNF/NT-3 growth factors receptor (Homo sapiens, UniProt Q16620); test: Inhibition of human TRKB by Z-LYTE or ADP-Glo assay
Sequence of BDNF/NT-3 growth factors receptor (Q16620 whole entry): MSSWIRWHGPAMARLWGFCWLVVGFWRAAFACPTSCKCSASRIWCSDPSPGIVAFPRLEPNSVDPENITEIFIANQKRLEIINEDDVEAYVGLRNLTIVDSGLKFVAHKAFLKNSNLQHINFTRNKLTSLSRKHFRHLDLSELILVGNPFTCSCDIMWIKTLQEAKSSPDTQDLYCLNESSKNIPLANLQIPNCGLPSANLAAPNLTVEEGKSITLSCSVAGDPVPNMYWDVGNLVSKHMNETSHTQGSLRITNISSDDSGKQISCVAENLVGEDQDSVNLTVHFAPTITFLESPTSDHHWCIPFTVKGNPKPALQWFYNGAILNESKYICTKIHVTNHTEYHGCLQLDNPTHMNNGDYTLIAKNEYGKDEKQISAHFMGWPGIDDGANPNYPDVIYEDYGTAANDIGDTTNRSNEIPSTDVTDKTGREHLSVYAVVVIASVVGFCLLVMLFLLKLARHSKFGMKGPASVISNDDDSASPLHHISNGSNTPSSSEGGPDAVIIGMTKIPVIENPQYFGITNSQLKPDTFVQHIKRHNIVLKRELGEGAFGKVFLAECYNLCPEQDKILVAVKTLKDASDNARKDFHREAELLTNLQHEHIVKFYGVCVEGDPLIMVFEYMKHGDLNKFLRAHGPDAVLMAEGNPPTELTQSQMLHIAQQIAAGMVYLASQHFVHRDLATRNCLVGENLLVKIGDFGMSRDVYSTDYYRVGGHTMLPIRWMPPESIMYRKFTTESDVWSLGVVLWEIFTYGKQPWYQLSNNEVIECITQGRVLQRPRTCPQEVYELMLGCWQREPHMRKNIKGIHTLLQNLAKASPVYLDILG
Outline: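 Purified kinase proteins tested biochemically in Z'LYTE or ADP-Glo format.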

[13] = target: T1, High affinity nerve growth factor receptor; test: Inhibition of TRKA in human KM-12-LUC cells assessed as reduction in AKT phosphorylation at T308 residue after 2 hrs by Western blot analysis; assay type: cell-based, KM12-Luc; outline: as §3
Target sequence in this assay (P04629 whole entry, the tested form may be a part): as the sequence (P04629 whole entry, the tested form may be a part) above

[14] = Apparent clearance in Sprague-Dawley rat at 1 mg/kg, iv; assay type: ADME, organism-based; settings: in vivo
[15] = Apparent clearance in mouse at 10 mg/kg, po; assay type: ADME, organism-based; settings: in vivo, read-out: CLz/F (converted)
[16] = Apparent volume of distribution in mouse at 1 mg/kg, iv; assay type: ADME, organism-based; settings: in vivo, read-out: Vz
[17] = Oral bioavailability in mouse at 10 mg/kg; assay type: ADME, organism-based; settings: in vivo; outline: as §2
[18] = Antitumor activity against human […] cells xenografted in nude mouse assessed as tumor growth inhibition at 40 mg/kg, po administered once daily for 10 days relative to control; assay type: functional; settings: KM12-Luc, 240 h, time 10 day, read-out: TGI
Outline: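 Nu/nu mice given 5 million KM-12-LUC cells in DMEM, 1:1 with matrigel, injected subcutaneously into the right flank; oral gavage started at tumor size 150–200 mm³, 5 mice per group, compound in 0.5% methylcellulose/0.4% Tween 80 in ddH₂O; body weight and tumor volume [(W²×L)/2] measured daily; TGI versus vehicle.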

[19] = Apparent volume of distribution in Beagle dog at 5 mg/kg, po; assay type: ADME, organism-based, Canis lupus familiaris; settings: in vivo

Cc1nc(NC(=O)CN2CCN(C)CC2)sc1-c1ccc2c(/C=C/c3ccccn3)n[nH]c2c1
inhibition in vivo at 40 mg/kg/day (BaF3 [1]): 40.6% | GI50 [2]: 8.5 nM | EC50 [3]: 13 nM | Activity (KM12-Luc): Dose-dependent effect | GI50 at 72 h [4]: 1180 nM | Cmax [5]: 284 ng/mL | GI50 (BaF3 [6]): 2 nM | t1/2 [7]: 1.8 min | Activity (BaF3 [8]): Dose-dependent effect | inhibition in vivo at 80 mg/kg/day (BaF3 [9]): 87.7% | Tmax [10]: 4.7 h | EC50 [11]: < 30 nM | IC50 [12]: 0.71 nM | EC50 [13]: < 30 nM | CLz/F [14]: 41.35 mL/min/kg | CL/F [15]: 108 mL/min/kg | Vd [16]: 4.93 L/kg | bioavailability [17]: 20% | inhibition in vivo at 40 mg/kg/day [18]: 93.4% | Vz [19]: 149.26 L/kg

Source: ChEMBL document CHEMBL4765452, “Discovery of (E)-N-(4-methyl-5-(3-(2-(pyridin-2-yl)vinyl)-1H-indazol-6-yl)thiazol-2-yl)-2-(4-methylpiperazin-1-yl)acetamide (IHMT-TRK-284) as a novel orally available type II TRK kinase inhibitor capable of overcoming multiple resistant mutants” (Eur J Med Chem, 2020)
